Measurements taken from ChEMBL document CHEMBL1135652, “Novel soluble cationic trans-diaminedichloroplatinum(II) complexes that are active against cisplatin resistant ovarian cancer cell lines” (J Med Chem, 2002).
Values joined by “and” are separate entries in the source; they are usually repeats but may differ in a detail not shown here. Identical values can stand only once.

Experiments:
CH1 [1] = assay: cytotoxicity against CH1 cells incubated for 24 hr in MTT assay.; format: functional, cell-based, Homo sapiens
Procedure, shortened: (§1)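 Cisplatin-sensitive/resistant ovarian cancer line pairs; platinum complexes dissolved in 10 mM NaClO4 in water (1 mg/mL stock, fresh), added to cultures at final 0–200 μM for 24 h. Survival by MTT, absorbance at 520 nm; IC50 (concentration giving 50% cell killing) taken from % survival vs concentration curves. Quadruplicate experiments.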

A2780cisR [2] = assay: cytotoxicity against A2780cisR cells incubated for 24 hr in MTT assay; format: functional, cell-based, Homo sapiens; procedure, shortened: as §1
41M [3] = assay: cytotoxicity against 41McisR cells incubated for 24 hr in MTT assay; format: functional, cell-based, Homo sapiens; procedure, shortened: as §1
41M [4] = assay: cytotoxicity against 41M cells incubated for 24 hr in MTT assay.; format: functional, cell-based, Homo sapiens; procedure, shortened: as §1
A2780 = assay: cytotoxicity against A2780 cells incubated for 24 hr in MTT assay.; format: functional, cell-based, Homo sapiens; procedure, shortened: as §1
CH1 [5] = assay: cytotoxicity against CH1cisR cells incubated for 24 hr in MTT assay; format: functional, cell-based, Homo sapiens; procedure, shortened: as §1
A2780cisR [6] = assay: Resistant factor was measured as […]; format: functional, cell-based
[7] = Resistant factor was measured as IC50 41M/ IC50 41McisR; format: functional
[8] = Resistant factor was measured as IC50 CH1/ IC50 CH1cisR; format: functional

Substance	IC50 (CH1 [1])	IC50 (A2780cisR [2])	IC50 (41M [3])	IC50 (41M [4])	IC50 (A2780)	IC50 (CH1 [5])	RF (A2780cisR [6])	RF [7]	RF [8]
CISPLATIN [listing 1 of 2 here]	6 µM	38 µM	107 µM	26 µM	2.2 µM	23 µM			
CISPLATIN [listing 2 of 2 here]							17.3	4.1	3.8
TRANSPLATIN	> 200 µM	> 200 µM	> 200 µM	> 200 µM	> 200 µM	> 200 µM			
trans-ptcl2(IPA)(pz) [listing 1 of 2 here]	10 µM	30 µM	122 µM	38 µM	14 µM	50 µM			
trans-ptcl2(IPA)(pz) [listing 2 of 2 here]							2.1	3.2	5
trans-ptcl2(NH3)(pz) [listing 1 of 2 here]	12 µM and 28 µM	44 µM and 25 µM	155 µM and 112 µM	52 µM and 46 µM	5 µM and 10 µM	34 µM and 56 µM			
trans-ptcl2(NH3)(pz) [listing 2 of 2 here]								3 and 2.4	2.8 and 2
trans-ptcl2(n-butyl amine)(pz) [listing 1 of 2 here]	17 µM	28 µM	48 µM	32 µM	16 µM	19 µM			
trans-ptcl2(n-butyl amine)(pz) [listing 2 of 2 here]							1.8	1.5	1.1
trans-ptcl2(picoline)(pz) [listing 1 of 2 here]	16 µM	24 µM	147 µM	45 µM	10 µM	42 µM			
trans-ptcl2(picoline)(pz) [listing 2 of 2 here]							2.4	3.3	2.6
trans-ptcl2(pip)(pz) [listing 1 of 2 here]	22 µM	64 µM	118 µM	37 µM	18 µM	85 µM			
trans-ptcl2(pip)(pz) [listing 2 of 2 here]							3.6	3.2	3.9
